Jurkat NFkB inh = lowers PMA/ionomycin-induced NF-kB signal in Jurkat cells. PMA/ionomycin-induced NF-kB luciferase reporter, luminescence. inhibition, % at 4 µM. actives 0.53% (n = 330,000); in the data active means inhibition above about 50%
GPR7 antagonist = antagonists of human GPR7 (neuropeptides B/W receptor 1); GPR7-expressing cells, fluorescence antagonist assay; inhibition, % at 4.4 µM; P48145; AID 1861; actives 1.1% (n = 290,000); in the data active means inhibition above about 16%, passing the limit was not always enough;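 further: cells stimulated with the agonist NPW; 0% = agonist with vehicle and 100% = vehicle without agonist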
Target sequence (P48145 whole entry, looked up): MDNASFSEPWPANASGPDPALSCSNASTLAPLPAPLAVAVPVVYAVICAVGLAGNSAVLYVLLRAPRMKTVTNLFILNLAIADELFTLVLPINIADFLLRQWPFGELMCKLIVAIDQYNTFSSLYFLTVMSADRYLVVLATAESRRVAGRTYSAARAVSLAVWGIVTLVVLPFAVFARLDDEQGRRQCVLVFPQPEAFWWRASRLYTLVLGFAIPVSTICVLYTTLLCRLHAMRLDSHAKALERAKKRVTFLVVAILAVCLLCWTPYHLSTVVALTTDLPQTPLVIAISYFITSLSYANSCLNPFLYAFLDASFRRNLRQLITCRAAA
697 NFkB inh = inhibitors of the PMA/ionomycin-induced NF-kB reporter in 697 B cells | 697 B-cell NF-kB luciferase reporter, 16 h | actives 0.33% (n = 330,000) | inhibition, % at 4 µM; in the data active means inhibition above about 35%
HSF1 activator = increases HSF-1 driven luciferase reporter signal | NIH3T3-HGL HSF-1 luciferase reporter, MG132, 8 h; 100% = twice DMSO control signal | activation, % at 9 µM | actives 1.7% (n = 300,000) | AID 504408;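 active means mean replicate activation of at least 50% with a set share of replicates each reaching 50%; inconclusive means only one of those two conditions met; inactive means mean below 50% and too few replicates reaching it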;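 further: 0% = median of the neutral control wells and 100% = twice that signal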
HSF1 inhib = HSF1 inhibition; NIH3T3-HGL HSE-luciferase, MG132-induced, luminescence 8 h; hits give low values; activity change, negative = inhibition, % at 7.5 µM (by protocol); actives 0.77% (n = 300,000); AID 2098;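 active means more than half of replicate wells show activity change below -50%, luminescence cut by over half; inconclusive means some wells, but at most half, below -50%; inactive means no replicate well below -50%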;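 further: luciferase reports HSF-1 transcriptional activity via heat shock element; 0% = median of DMSO wells and -100% = zero luminescence signal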
T cruzi inh = T. cruzi replication inhibition; inhibition, % (no concentration beside the values); AID 1885; actives 1.4% (n = 300,000); T. cruzi beta-gal in NIH3T3, luminescence, 90 h;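 active means mean inhibition across valid replicates above about 55%, limit read from the data; inconclusive means mean below that limit but half or more replicates reach it; inactive means mean below it, under half of replicates reach it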;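 further: signal also drops with host cell toxicity which is not excluded here; 0% = plate median of DMSO wells and 100% = zero luminescence signal; higher percent means less beta-gal luminescence so fewer parasites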
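System: mouse NIH/3T3 fibroblasts infected with β-gal-expressing T. cruzi Tulahuen C4 / Input: NIH/3T3 cells, 5,000 per well / Buffer or medium: Low-serum DMEM with 2% FBS / Probe or stimulus: 5000 reporter trypomastigotes per well / Schedule: ≥90 h infection period, 3 h prior cell attachment / Measured by: GalScreen luminescence, 60 min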
Starred values were filed as active, the others as inactive; u = inconclusive; x = no result given. Sampled rows, rich in hits. Any-hit rate of the full collection: about 4.8%.

SMILES	Jurkat NFkB inh	GPR7 antagonist	697 NFkB inh	HSF1 activator	HSF1 inhib	T cruzi inh
COCCCNC(=O)CCn1c(=O)c2ccccc2n(CC(=O)Nc2cc(Cl)ccc2C)c1=O	-2	-2	9	83*	45	x
C#CCSc1nnc(-c2ccc(C)cc2)o1	-53	-3	-110	61*	37	-29
Cn1c(CSc2ccccc2)c(C#N)c2ccccc21	-30	-3	-57	90*	29	0
CCOc1cc(CNc2ccc(N3CCOCC3)cc2)cc(Br)c1OCC	18	-12	-37	-26	-26	16
Cc1cc(C)c2nc(C(F)(F)F)c(C#N)c(N)c2c1	2	-9	-15	-68	-62*	3
C/C(=N/NC(=O)c1cc2ccccc2cc1O)c1ccco1	-31	-6	-58	93*	95	-3
CC(C)(C)c1ccc(C(=O)NC(=S)Nc2sc3c(c2C#N)CCC3)cc1	-11	-5	-64	-37	-43	-13
COc1ccc(NC(=O)CN2CCCN(S(=O)(=O)c3ccc(F)cc3)CC2)c(OC)c1	3	-5	6	7	-6	19
O=C(CCN1CCN(Cc2ccccc2)CC1)Nc1cccc(Cl)c1	-4	0	-19	-3	0	55*
Clc1ccc(-c2c[n+](Cc3ccc(Br)cc3)c3n2CCCCC3)cc1	0	-1	-1	3	-10	52
CC(C)(C)OC(=O)N[C@@H](Cc1ccccc1)c1nnc(S(=O)(=O)Cc2cccc(F)c2)o1	14	21	-13	24	12	-24
CCOc1ccc(OCc2cccc(C(=O)N3CCCC3)c2)cc1	7	-8	-67	-60	-51*	4
CS(=O)(=O)N(CC(=O)Nc1ccccc1Cl)c1ccc(Cl)cc1	-3	1	5	-16	-7	9
COC(=O)c1ccc(CNC(=O)c2ccc(S(=O)(=O)N(C)c3ccccc3OC)cc2)cc1	8	x	-3	x	x	x
Cc1ccc(/C=C/S(=O)(=O)NCC(=O)OCC(=O)NCc2ccccc2)cc1	-6	7	15	4	-1	-19
C/C(=N\NC(=O)c1cc2ccccc2cc1O)c1cccs1	-34	1	-125	41	37	55*
O=C(N/N=C/c1cc([N+](=O)[O-])ccc1O)c1cccc2cc[nH]c12	28	-4	-23	-13	-9	57*
CC(=O)Oc1ccc(OC(C)=O)c(SCCCCCCl)c1	x	-6	x	-96	-96*	25
CCOc1ccc(S(=O)(=O)NCCC(=O)OC(C)C(=O)N2CCc3ccccc32)cc1 (stereo not given)	18	0	-19	56*	15	-9
COc1ccccc1N(C(=O)CCl)c1cn(C(C)=O)c2ccccc12	12	-13	-93	-75	-76*	6
Cc1ccc2nccc(C(=O)N3CCCC(N4CCN(c5ccc(F)cc5)CC4)C3)c2c1 (stereo not given)	10	-19	-22	0	-4	11
Cc1cc(C(=O)CSc2ccc(F)cc2)cc(C)c1OC(=S)N(C)C	-21	-7	-136	-65	-62*	26
CCOC(=O)COC(=O)c1ccc(O)cc1	5	-2	9	8	10	-9
O=C(NCc1ccccc1Br)C1CCCO1 (stereo not given)	0	-22	3	-9	-8	-2
Cc1ccc(S(=O)(=O)N2CCCCC2)cc1NC(=O)COC(=O)C1CC2C=CC1C2 (stereo not given)	3	-3	5	10	-4	4
SMILES	Jurkat NFkB inh	GPR7 antagonist	697 NFkB inh	HSF1 activator	HSF1 inhib	T cruzi inh
Cn1c(N2CCOCC2)c(/C=N/OC(=O)c2cccnc2Cl)c2ccccc21	x	3	x	x	x	7
O=C(CSc1nnc(Nc2ccccc2F)s1)Nc1cccc(S(=O)(=O)N2CCCCC2)c1	-12	4	-20	24	8	2
CCN1CCc2nc3ccccc3c(C(=O)Nc3ccc(C#N)cc3)c2C1	14	-1	-12	1	3	44
CCCc1ccc(NC(=O)C2CCCN(c3cnccn3)C2)cc1 (stereo not given)	-16	-9	-71	61*	25	38
Cc1ccc(Nc2cc(C)nc(NCc3ccccc3)n2)cc1	27	11	-17	-16	2	61*
Cc1ccc(C#CC[N+]2(CC#Cc3ccc(C)cc3)CCCCC2)cc1	29	19*	19	-19	1	74*
O=C1C=C(c2ccccc2)CC(c2ccc(F)cc2)C1 (stereo not given)	-1	x	7	26	13	-1
CCC(C)(C)n1nnnc1C(c1ccc(OC)c(OC)c1)N1CCN(c2ccccc2)CC1 (stereo not given)	10	18*	6	-7	-1	6
O=C(N/N=C/c1cn(-c2ccccc2)nc1-c1cc2ccccc2o1)c1ccccc1Br	-138	-6	-120	76*	40	20
COc1ccc(C2CC(c3ccc4ccccc4c3)=NN2C(=O)CNC2CCCCC2)cc1 (stereo not given)	3	18	-8	11	-7	80*
COc1cc(NC(=O)c2ccc(OCc3c(C)noc3C)c(OC)c2)cc(OC)c1	-15	x	16	x	x	x
CC(/C=C/c1ccco1)=N\NC(=O)COc1ccc(C)c(C)c1	-13	-7	10	78*	67	-8
O=C(Nc1nnc(SCC(=O)N2CCOCC2)s1)c1ccccc1	7	-6	-28	-16	-5	-9
COc1ccccc1CN(C)C(=O)c1ccc(COc2ccccc2)cc1	-10	-1	22	27	-4	16
Cc1cccc(Nc2nc(NCc3ccco3)nc(N)c2[N+](=O)[O-])c1	10	-21	7	-13	-10	-4
Cc1ccc(CNC(=O)CCC2CCCN(Cc3cccc4ncccc34)C2)o1 (stereo not given)	15	-3	-1	6	-3	66*
O=C1COc2ccc(S(=O)(=O)CCC(=O)N3CCN(c4cccc(C(F)(F)F)c4)CC3)cc2N1	21	-3	-6	2	-3	-6
CCOC(=O)c1nnn(CC(=O)N2N=C(c3ccccc3)CC2c2ccccc2)c1C(=O)OCC (stereo not given)	-7	-3	-21	22	-3	16
CCOC(=O)c1c(C(F)(F)F)cc(-c2ccc(F)cc2)nc1C	11	-9	4	-21	6	-17
Cc1cccc(NC(=O)C(=O)NCCCc2ccccc2)c1	-32	-12	-60	83*	37	-4
C/C(=N\NC(=O)CN1CCN(S(=O)(=O)c2ccc(C)cc2)CC1)c1ccc(O)cc1	2	-2	12	-4	-2	3
Cc1c(Cl)cccc1NC(=O)CSc1nc2c(c(=O)[nH]1)CCCC2	-27	10	5	60*	12	-12
